Reference: ChEMBL document CHEMBL1138854, “Synthesis and antitumor activity of guanylhydrazones from 6-(2,4-dichloro-5-nitrophenyl)imidazo[2,1-b]thiazoles and 6-pyridylimidazo[2,1-b]thiazoles(1)” (2006)

How the values were obtained:
[1] = Antitumor activity against CNS cell lines of the NCI60 panel; format: functional; settings: Homo sapiens; for TGI: read-out: pTGI (converted)
Summary of the method: (§1)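 Run by NCI in the 60-cell-line panel (details in Supporting Information). Highest concentration 10^-4 M unless noted (one case 10-2.6 M). Values expressed as -log molar concentration giving 50% growth inhibition (pGI50), total cytostasis (pTGI) or 50% cell kill (pLC50); only values >4.00 reported; mean graph midpoint is the calculated panel mean.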

[2] = Antitumor activity against melanoma cell lines of the NCI60 panel; format: functional; settings: Homo sapiens; for TGI: read-out: pTGI (converted); summary of the method: as §1
[3] = Antitumor activity against prostate cell lines of the NCI60 panel; format: functional; settings: Homo sapiens; for TGI: read-out: pTGI (converted); summary of the method: as §1
[4] = Antitumor activity against ovarian cell lines of the NCI60 panel; format: functional; settings: Homo sapiens; for TGI: read-out: pTGI (converted); summary of the method: as §1
[5] = Antitumor activity against renal cell lines of the NCI60 panel; format: functional, Homo sapiens; settings: Homo sapiens, renal; for TGI: read-out: pTGI (converted); summary of the method: as §1
[6] = Antitumor activity against breast cell lines of the NCI60 panel; format: functional; settings: Homo sapiens; for TGI: read-out: pTGI (converted); summary of the method: as §1
[7] = Antitumor activity against colon cell lines of the NCI60 panel; format: functional; settings: Homo sapiens; for TGI: read-out: pTGI (converted); summary of the method: as §1
[8] = tested on: NSCLC; experiment: Antitumor activity against NSCLC cell lines of the NCI60 panel; format: functional; settings: Homo sapiens; for TGI: read-out: pTGI (converted); summary of the method: as §1
[9] = Antitumor activity against leukemia cell lines of the NCI60 panel; format: functional; settings: Homo sapiens; for TGI: read-out: pTGI (converted); summary of the method: as §1

Row | Compound | GI50 [1] [µM] | TGI [1] [µM] | GI50 [2] [µM] | TGI [2] [µM] | GI50 [3] [µM] | TGI [3] [µM] | GI50 [4] [µM] | TGI [4] [µM] | GI50 [5] [µM] | GI50 [6] [µM] | TGI [6] [µM] | GI50 [7] [µM] | TGI [7] [µM] | GI50 [8] [µM] | TGI [8] [µM] | GI50 [9] [µM] | TGI [9] [µM] | TGI [5] [µM] | LC50 ([5]; read-out: Log LC50 (converted)) [µM]
1 | CCc1cn2c(/C=N/NC(=N)N)c(-c3cc([N+](=O)[O-])c(Cl)cc3Cl)nc2s1 | 1.45 | 2.82 | 1.51 | 2.82 | 1.58 | 3.09 | 1.58 | 3.09 | 1.51 | 1.66 | 4.27 | 1.38 | 2.95 | 1.7 | 3.16 | 0.933 | 3.24 | – | –
2 | N=C(N)N/N=C/c1c(-c2ccccn2)nc2sc(Cl)cn12 | 5.62 | 11.5 | 7.76 | 15.1 | 9.33 | 17.8 | 7.08 | 14.5 | 7.94 | 8.91 | 20.9 | 7.08 | 15.1 | 8.71 | 18.6 | 4.37 | 13.2 | 15.1 | –
3 | Cc1cn2c(/C=N/NC(=N)N)c(-c3cccnc3)nc2s1 | 12 | 28.2 | 10.2 | 25.7 | 6.92 | 24.5 | 15.8 | 36.3 | 9.55 | 7.08 | 22.4 | 5.62 | 20.9 | 13.8 | 36.3 | 4.79 | 51.3 | – | –
4 | Cc1cn2c(/C=N/NC(=N)N)c(-c3ccccn3)nc2s1 | 8.13 | 26.9 | 9.77 | 28.8 | 7.94 | 39.8 | 17.4 | 63.1 | 7.94 | 8.91 | 37.2 | 8.13 | 29.5 | 10.2 | 32.4 | 3.63 | – | – | –
5 | Cc1cn2c(/C=N/NC(=N)N)c(-c3ccncc3)nc2s1 | 16.2 | 30.9 | 19.5 | 39.8 | 17.4 | 32.4 | 16.6 | 34.7 | 23.4 | 34.7 | 47.9 | 15.8 | 34.7 | 16.6 | 33.1 | 9.77 | 28.2 | 42.7 | –
6 | Cc1cn2c(/C=N/NC(=N)N)c(-c3cc([N+](=O)[O-])c(Cl)cc3Cl)nc2s1 | 2.14 | – | 2.29 | – | – | 2.34 | 2.09 | 19.5 | 2.09 | 4.17 | – | 0.661 | 49 | 2.51 | 19.5 | 1.62 | – | 11.7 | 60.3
7 | N=C(N)N/N=C/c1c(-c2ccc(Cl)c([N+](=O)[O-])c2)nc2n1CCS2 | 6.92 | 25.7 | 8.32 | 24 | 6.61 | 20.9 | 9.77 | 30.9 | 10 | 11.5 | 27.5 | 6.61 | 17.4 | 10.5 | 38.9 | 3.09 | 13.2 | – | –
8 | Cc1sc2nc(-c3cc([N+](=O)[O-])c(Cl)cc3Cl)c(/C=N/NC(=N)N)n2c1C | 11.2 | 67.6 | 5.01 | 16.2 | 9.12 | 38 | 5.25 | 24 | 8.71 | 7.24 | 35.5 | 4.27 | 29.5 | 11 | 47.9 | 2.09 | 22.4 | – | –
